Screening data (PubChem)
This is a sample that favours compounds with a hit; in the whole collection about 1.8% have one here.
TCR CD3 inh: blocks the human TCR-CD3 interaction; TAMRA-labeled TCR probe fluorescence, biochemical; inhibition, % at 9.4 µM; hit rate 0.37% among 360,000; AID 651800;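 note: recombinant mutant TCR 2C K166C tagged with TAMRA read by polarization; 0% = receptor in buffer alone and 100% = receptor with positive control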
SIAE inh: human SIAE inhibition, primary screen; inhibition, % at 9.66 µM; SIAE FP-Rh probe binding, fluorescence polarization; hit rate 0.69% among 370,000; Q9HAT2;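 active = inhibition above a cutoff: mean of compounds within the control limits plus 3 SD of those, cut at about 17% in these data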;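 note: 0% = plate median of compound wells and 100% = probe without SIAE protein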
PME-1 primary: PME-1 (human) inhibition; recombinant PME-1, FP-Rh probe fluorescence polarization; hit rate 0.53% among 320,000; Q9Y570; inhibition, % at 5.9 µM;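 active = inhibition above the campaign mean of all compounds plus 3 SD, cut at about 26% in these data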;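 note: competitive labeling of PME-1 active site by serine hydrolase directed probe; 0% = PME-1 with DMSO and 100% = wells lacking PME-1 enzyme; inhibitors block probe labeling so polarization falls and inhibition rises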
Target sequence (Q9Y570 whole entry, looked up): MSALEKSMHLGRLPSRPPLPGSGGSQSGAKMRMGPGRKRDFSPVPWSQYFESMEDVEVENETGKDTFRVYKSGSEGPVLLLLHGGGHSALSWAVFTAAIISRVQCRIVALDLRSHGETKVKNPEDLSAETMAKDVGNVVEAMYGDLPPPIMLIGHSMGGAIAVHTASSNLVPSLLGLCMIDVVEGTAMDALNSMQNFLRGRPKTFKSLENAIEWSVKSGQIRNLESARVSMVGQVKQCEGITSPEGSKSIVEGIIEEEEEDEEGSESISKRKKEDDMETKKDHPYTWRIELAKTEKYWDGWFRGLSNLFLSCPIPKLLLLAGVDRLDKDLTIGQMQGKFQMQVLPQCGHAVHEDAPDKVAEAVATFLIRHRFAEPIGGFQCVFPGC
ABHD4 inh: inhibits mouse alpha/beta hydrolase domain 4; AID 720543; purified mABHD4, FP-Rh probe fluorescence polarization; inhibition, % at 8.92 µM; hit rate 0.54% among 370,000;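 active = inhibition exceeding the mean over every tested compound plus 3 SD, cut at about 30% in these data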;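 note: 0% = plate median of compound wells and 100% = S159A mutant with DMSO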
Target sequence (Q8VD66 whole entry, looked up, the tested form may be a part): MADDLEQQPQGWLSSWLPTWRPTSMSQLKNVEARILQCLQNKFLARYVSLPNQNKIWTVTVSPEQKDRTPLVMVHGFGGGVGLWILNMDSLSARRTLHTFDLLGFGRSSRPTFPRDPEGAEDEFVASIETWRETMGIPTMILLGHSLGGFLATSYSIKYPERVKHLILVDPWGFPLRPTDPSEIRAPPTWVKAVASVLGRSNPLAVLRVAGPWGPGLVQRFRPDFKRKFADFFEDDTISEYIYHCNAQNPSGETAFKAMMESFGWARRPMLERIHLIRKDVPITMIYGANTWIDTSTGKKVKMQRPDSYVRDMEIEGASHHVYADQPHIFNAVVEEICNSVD
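Material: mouse ABHD4 enzyme, wild type; Benchmarks: S159A mutant high control, sample median low control; Buffer or medium: HEPES pH 7.0, NaCl, Pluronic buffer; Signal: fluorescence polarization; Read-out: percent inhibition of probe binding, normalized to plate controls; Timing: pre-incubation 45 min, probe exposure 60 min, at 25 °C; Dosing: 8.92 µM, single dose.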
HTRA1 inhibitor: inhibitors of human serine peptidase HTRA1 | Q92743 | recombinant HTRA1, FP-rhodamine activity-based probe, fluorescence polarization | inhibition, % at 5.96 µM | hit rate 0.5% among 340,000; in the data active = inhibition above about 36%;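 note: 0% = enzyme with DMSO and 100% = wells lacking enzyme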
Fam108B counter: Fam108B inhibition, counter-screen for RBBP9 inhibitors | AID 1947 | hit rate 0.33% among 300,000 | inhibition, % at 9.51 µM | recombinant Fam108B, FP-Rh probe fluorescence polarization;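 active = inhibition above the screen mean inhibition plus 3 SD, computed separately per campaign, cut at about 18% in these data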;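 note: inhibitors lower polarization as less probe binds the enzyme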
HTRA1 inh conf: HTRA1 (human) inhibition, confirmation; shares compounds with HTRA1 inhibitor; recombinant HTRA1, FP-rhodamine activity-based probe, fluorescence polarization; inhibition, % at 5.96 µM; hit rate 66% among 1,600; AID 540248;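 active = mean inhibition over three repeats above a set limit taken from the earlier primary screen, cut at about 37% in these data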;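 note: 0% = HTRA1 with DMSO and 100% = wells lacking HTRA1; inhibitors block probe binding so polarization drops and inhibition rises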
BSA TAMRA ctr: counter-screen for TCR-CD3 interaction inhibitors: BSA probe | shares compounds with TCR CD3 inh | TAMRA-labeled BSA probe fluorescence counterscreen | inhibition, % at 9.4 µM | hit rate 10% among 1,200 | AID 652035; in the data active = inhibition above about 23%;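 note: 0% = buffer low control and 100% = reference high control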
TCR-CD3 conf: TCR-CD3 interaction inhibition, confirmation; hit rate 48% among 1,200; TAMRA-labeled TCR probe fluorescence binding assay; shares compounds with TCR CD3 inh; AID 652036; inhibition, % at 9.4 µM
mABHD4 conf: ABHD4 (mouse) inhibition, FP confirmation; shares compounds with ABHD4 inh; purified mABHD4, FP-Rh probe fluorescence polarization; inhibition, % at 8.92 µM; hit rate 55% among 1,800; AID 720658;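 active = mean inhibition across replicates above the hit cutoff set in the primary screen, cut at about 30% in these data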;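 note: 0% = wild-type ABHD4 with DMSO and 100% = catalytically dead S159A mutant with DMSO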
SIAE confirm: confirmation of human SIAE inhibitors; SIAE FP-Rh activity-based probe, fluorescence polarization; shares compounds with SIAE inh; AID 1117263; hit rate 13% among 2,300; inhibition, % at 9.66 µM;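 active = mean inhibition of the replicates above the hit cutoff set in the primary screen, cut at about 17% in these data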;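 note: 0% = SIAE with DMSO and probe and 100% = probe without SIAE; inhibitors lower polarization as more probe stays unbound to SIAE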
Active calls of the source: *; nt = not tested or not shown. Cut-off read from the data, not from the text of the source, unless noted: active = inhibition above about 19%; inactive = the rest.

SMILES	TCR CD3 inh	SIAE inh	PME-1 primary	ABHD4 inh	HTRA1 inhibitor	Fam108B counter	HTRA1 inh conf	BSA TAMRA ctr	TCR-CD3 conf	SIAE confirm	others
CC(=O)NC(c1ccc(Cl)cc1Cl)c1ccc2cccnc2c1O (configuration not stated)	-10.1	19.6*	nt	16.2	72.9*	nt	67.0*	nt	nt	15.7
CCN(CCCNc1cc2c(c(N)c1S(=O)(=O)O)C(=O)c1ccccc1C2=O)c1ccccc1	2.5	33.2*	nt	101.7*	85.8*	nt	83.1*	nt	nt	22.7*	mABHD4 conf=102.6*
O=C1c2cccc(O)c2C(=O)c2c(O)cc(CO)cc21	nt	nt	6.8	nt	nt	4.8	nt	nt	nt	nt
CC(=O)C1=C(C)N(Cc2ccc(F)cc2)C(=S)NC1c1ccc(Cl)cc1 (configuration not stated)	7.3	-4.3	nt	-5.2	nt	nt	nt	nt	nt	nt
O=C(O)/C=C\C(=O)Nc1ccc(N2CCN(c3ccc(Cl)cc3)CC2)cc1	21.2*	27.6*	5.4	33.1*	43.7*	1.8	7.3	11.3	7.9	2.2	mABHD4 conf=10.1
CC(C)C[C@H]1COc2cc(Br)ccc2S(=O)(=O)N1Cc1cn(Cc2ccc(C(F)(F)F)cc2)nn1	nt	5.2	nt	6.3	nt	nt	nt	nt	nt	nt
O=C(N/N=C/c1ccco1)c1cccc(N2CCCC2=O)c1	6.1	0.2	-2.7	12.8	11.8	2.2	nt	nt	nt	nt
CCNc1ccc(Br)cc(C(=O)/C=C/c2ccccc2Cl)c1=O	-0.1	21.9*	2.0	36.8*	64.5*	7.2	25.1	nt	nt	9.5	mABHD4 conf=43.3*
COC(=O)[C@]12C[C@H](CC(=O)NCCC(C)C)C(=O)N(CCc3ccc(OC)c(OC)c3)C1=C[C@H](C(C)C)O[C@@H]2C1CC1	nt	4.0	nt	-0.5	nt	nt	nt	nt	nt	nt
CN(C)c1ccc2nc3ccc(=O)cc-3sc2c1	145.2*	82.2*	nt	113.3*	58.3*	nt	78.5*	122.9*	103.3*	68.5*	mABHD4 conf=55.7*
O=c1c2ccccc2nc(COc2ccccc2)n1/N=C/c1cc([N+](=O)[O-])ccc1O	22.9*	20.2*	-10.5	2.6	36.5*	8.0	47.4*	-4.0	43.5*	-9.6
COc1ccc(/C=N/Nc2nc(C)cc(-c3ccccc3)n2)cc1OC	-5.5	-0.6	4.6	3.9	-7.8	-1.0	nt	nt	nt	nt
COc1ccc(CC2CCN(c3ncnc4sccc34)CC2)cc1	nt	0.9	nt	-2.8	nt	nt	nt	nt	nt	nt
CC1CCN(C2=C(NS(=O)(=O)c3ccccc3)C(=O)c3ccccc3C2=O)CC1	8.0	8.1	3.1	20.2	25.4	1.7	nt	nt	nt	nt
O=C(Cn1nnc(-c2ccccc2F)n1)Nc1ccc(Cl)c(Cl)c1	nt	2.6	nt	-2.4	nt	nt	nt	nt	nt	nt
COc1cccc2c1C(=O)c1c(O)c3c(c(O)c1C2=O)CC(O)(C(=O)CO)CC3OC1CC(N(C)C)C(O)C(C)O1 (configuration not stated)	147.9*	60.6*	nt	78.8*	67.7*	nt	66.5*	167.2*	136.5*	40.4*	mABHD4 conf=61.1*
CC(=O)OCCn1c(C)[n+](CCOC(C)=O)c2cc(Cl)c(Cl)cc21	-9.0	6.5	-1.1	5.5	2.4	-0.8	nt	nt	nt	nt
O=C(NCc1ccccn1)C1Nc2ccc(OC(F)(F)F)cc2C2C=CCC12 (configuration not stated)	-7.1	17.4*	3.1	48.0*	42.9*	-0.1	-1.2	nt	nt	1.0	mABHD4 conf=-3.9
Oc1cccc(/C=N/N(Cc2ccccc2)c2ccccc2)c1	7.6	12.9	1.5	-4.1	6.0	1.6	nt	nt	nt	nt
O=C(N/N=C/c1c(O)ccc2ccccc12)c1ccc(CO)nc1	33.9*	34.7*	7.4	23.1	48.4*	7.9	46.0*	-15.6	25.0*	11.8
CC(C)C(NC(=O)[C@H](Cc1ccc(O)cc1)NC(=O)OC(C)(C)C)P(=O)(O)OC(Cc1ccccc1)C(=O)O (some centres not stated)	nt	0.3	nt	-3.6	nt	nt	nt	nt	nt	nt
Cc1ccc(S(=O)(=O)c2c(C)nn(C(C)(C)C)c2OC(=O)CC(C)C)cc1	3.6	1.9	3.7	-5.6	-12.4	-2.0	nt	nt	nt	nt
COc1ccc(C=C(C#N)C(=O)c2ccccc2)cc1	-6.8	-5.4	nt	-56.9	nt	nt	nt	nt	nt	nt
Nc1cccc2c(=O)c3ccccc3[nH]c12	17.8	30.3*	7.2	59.7*	55.1*	10.1	18.4	nt	nt	5.5	mABHD4 conf=41.2*
O=C(O)/C=C\C(=O)Nc1ccc(N2CCN(c3ccc(F)cc3)CC2)cc1	27.9*	32.9*	7.4	43.7*	42.9*	3.8	14.4	4.7	2.8	3.0	mABHD4 conf=9.8
SMILES	TCR CD3 inh	SIAE inh	PME-1 primary	ABHD4 inh	HTRA1 inhibitor	Fam108B counter	HTRA1 inh conf	BSA TAMRA ctr	TCR-CD3 conf	SIAE confirm	others
C/C(CC(=O)N1CCCC1)=N\NC(=O)c1cc2ccccc2cc1O	6.0	17.1*	16.8	36.2*	47.6*	5.6	30.7	nt	nt	-1.4	mABHD4 conf=26.7
c1nc(NCC2CCOC2)c2cc(-c3ccc4c(c3)OCO4)ccc2n1 (configuration not stated)	nt	-28.0	nt	-2.6	nt	nt	nt	nt	nt	nt
CCN(CC)C(=O)CC[C@H]1CC[C@]2(CCCN(C(=O)C(C)(C)C)C2)O1	nt	4.4	nt	1.3	nt	nt	nt	nt	nt	nt
O=C(/C=C/c1ccc(O)c(O)c1)c1ccc(S(=O)(=O)N2CCCCCC2)cc1	8.9	44.9*	-1.4	25.2	54.5*	2.9	55.9*	nt	nt	-2.2
CNc1ccccc(-c2ccc3ccccc3n2)c1=O	9.2	20.6*	0.4	36.1*	38.5*	13.1	4.4	nt	nt	2.1	mABHD4 conf=14.0
N#CC(C#N)=C1C=C2C=C(N3CCCCCC3)CCC2CC1 (configuration not stated)	29.2*	28.1*	nt	-9.8	52.4*	nt	34.7	20.3	13.6	21.5*
Clc1ccc(C2Nc3cccc4cccc(c34)N2)c(Cl)c1	-2.9	20.3*	nt	30.2*	54.4*	nt	24.2	nt	nt	6.1	mABHD4 conf=32.5*
COc1ccc(-c2nc3scc(-c4ccc(OC)c(OC)c4)c3c(=O)o2)cc1	nt	nt	20.1	nt	-0.8	-0.8	nt	nt	nt	nt
COC(=O)C1CN(Cc2ccc(F)cc2)CCS(=O)(=O)N1Cc1ccc(OC)cc1 (configuration not stated)	nt	2.5	nt	-6.7	nt	nt	nt	nt	nt	nt
CCOc1cc(OCC)cc(C(=O)N2CCC[C@@H]2C(=O)N2CCC[C@H]2C(=O)NCc2ccncc2)c1	-3.9	2.3	nt	-1.0	nt	nt	nt	nt	nt	nt
OC1CCC2CN3CCc4c([nH]c5ccccc45)C3CC2C1 (configuration not stated)	-0.5	3.9	nt	8.5	nt	nt	nt	nt	nt	nt
CCOC(=O)[C@]12CCCCC/C=C\1N(Cc1ccc(OC)cc1)C(=O)[C@H]2CC(=O)NCc1ccc(OC)c(OC)c1	nt	-5.9	nt	-3.6	nt	nt	nt	nt	nt	nt
